In ChEMBL document CHEMBL3616466, “Pyrazolo[3,4-h]quinolines promising photosensitizing agents in the treatment of cancer” (Eur J Med Chem, 2015):
Active and inactive are the calls of the source. The rule behind the calls is not given here.

Columns and labels:
MCF7 [1] = experiment: Ratio of angelicin GI50 to compound GI50 for human MCF7 cells assessed as growth inhibition at 3.75 J/cm'2 irradiation for 30 mins followed by drug treated for 72 hrs by MTT assay; format: functional
Outline: (§1)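 Cells were pre-incubated 30 min at 37 °C with drug in HBSS, irradiated, then drug replaced with medium. Ratio is angelicin GI50 divided by compound GI50.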

LoVo [2] = experiment: Cytotoxicity against human LoVo cells assessed as growth inhibition after 72 hrs by MTT assay; format: functional
Outline: (§2)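 Cells (5 × 10³ per well) pre-incubated 24 h at 37 °C, 5% CO₂, then exposed in the dark to serial concentrations diluted from DMSO stock into complete medium for 72 h at 37 °C. Viability read by MTT; GI50 derived. LoVo in Ham's F-12, MCF-7 and A-549 in DMEM, all with 10% FBS and penicillin/streptomycin.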

Jurkat [3] = experiment: Induction of apoptosis in human Jurkat cells assessed as ROS production at 1 to 2 uM using HE and DCFDA staining measured 24 hrs post 2.5 J/cm'2 irradiation by FACS assay; format: functional, cell-based
A549 [4] = experiment: Photocytotoxicity against human A549 cells assessed as inhibition of colony formation at 0.0625 to 0.5 uM measured 24 hrs post 2.5 J/cm'2 irradiation after 1 to 2 weeks by optical microscopy; format: functional, cell-based
Outline: (§3)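 A-549 cells (10 × 10³) plated in dishes. After 24 h, irradiated at 2.5 J/cm² with compound at varying concentrations. Medium replaced, then cultured 1–2 weeks with medium changes every 2–3 days. Stained with crystal violet; colonies of ≥50 cells counted visually. Expressed as % of untreated cells; mean ± SEM of three experiments.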

Jurkat [5] = experiment: Induction of apoptosis in human Jurkat cells assessed as reduction in alive cells using Annexin-V and propidium iodide staining at 1 to 2 uM measured 24 hrs post 2.5 J/cm'2 irradiation by flow cytometry analysis; format: functional, cell-based
Outline: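 Jurkat cells irradiated (2.5 J/cm²) with compound at 1 or 2 µM. After 24 h, co-stained with Annexin V-FITC and PI and analysed by flow cytometry (excitation 488 nm; emission 525 and 585 nm). Mean of three independent experiments.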

[6] = Induction of singlet oxygen generation measured after UV-A irradiation by RNO bleaching assay; format: physicochemical
Outline: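 Compound (2.2 × 10⁻⁵ M), RNO (4 × 10⁻⁵ M) and imidazole (4 × 10⁻⁵ M) in phosphate buffer pH 7.3 irradiated with increasing UV-A doses. Absorbance read at 440 nm; reported as % RNO bleaching.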

HL-60 [7] = experiment: Cytotoxicity against human HL60 cells assessed as growth inhibition after 72 hrs by MTT assay; format: functional; conditions: HL-60, 72 h
HL-60 [8] = experiment: Photocytotoxicity against human HL60 cells assessed as growth inhibition at 1.25 J/cm'2 irradiation for 30 mins followed by drug treated for 72 hrs by MTT assay; format: functional; conditions: HL-60, light or radiation study
Outline: (§4)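 Cells seeded at 5 × 10³ per well and pre-incubated 24 h. Drug dilutions in HBSS (pH 7.2, from DMSO stock) added for 30 min at 37 °C, then UV-A irradiation at the stated dose. Drug solution then replaced with culture medium and plates incubated 72 h. Viability by MTT; GI50 from concentration series.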

Jurkat [9] = experiment: Cytotoxicity against human Jurkat cells assessed as growth inhibition after 72 hrs by MTT assay; format: functional
[10] = Induction of superoxide anion generation measured after UV-A irradiation by NBT reduction assay; format: physicochemical
Outline: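 Compound (10⁻⁵ M) with nitroblue tetrazolium (1.6 × 10⁻⁴ M) in carbonate buffer pH 10 irradiated with increasing UV-A doses. Absorbance at 560 nm followed as the superoxide read-out.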

Escherichia coli = experiment: Induction of DNA damage in Escherichia coli pBR322 DNA measured at 7.5 J/cm'2 UV-A irradiation by neutral agarose electrophoresis
Outline: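 pBR322 plasmid (100 ng) in 10 mM phosphate buffer pH 7.2 irradiated at 7.5 J/cm² UV-A with compound at a compound/DNA ratio of 3/1. Aliquots incubated at 37 °C with Fpg or Endo III. Run on 1% agarose in TAE at 70 V for 4 h; supercoiled, open circular and linear bands quantified.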

MCF7 [11] = experiment: Cytotoxicity against human MCF7 cells assessed as growth inhibition after 72 hrs by MTT assay; format: functional; conditions: MCF7, 72 h; outline: as §2
Jurkat [12] = experiment: Induction of apoptosis in human Jurkat cells assessed as lysosome death at 1 to 2 uM using acridine orange staining measured 24 hrs post 2.5 J/cm'2 irradiation by flow cytometry; format: functional, cell-based
LoVo [13] = experiment: Ratio of angelicin GI50 to compound GI50 for human LoVo cells assessed as growth inhibition at 3.75 J/cm'2 irradiation for 30 mins followed by drug treated for 72 hrs by MTT assay; format: functional; outline: as §1
LoVo [14] = experiment: Photocytotoxicity against human LoVo cells assessed as growth inhibition at 3.75 J/cm'2 irradiation for 30 mins followed by drug treated for 72 hrs by MTT assay; format: functional; conditions: light or radiation study; outline: as §4
LoVo [15] = experiment: Photocytotoxicity against human LoVo cells assessed as growth inhibition at 2.5 J/cm'2 irradiation for 30 mins followed by drug treated for 72 hrs by MTT assay; format: functional; conditions: light or radiation study; outline: as §4
Jurkat [16] = experiment: Induction of lipid peroxidation in human Jurkat cells at 2 uM measured 24 hrs post 2.5 J/cm'2 irradiation by TBA assay; format: functional, cell-based
Outline: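 TBA test for TBARS performed on supernatant medium and on cell lysates 24 h post-irradiation. Mean ± SEM of three experiments.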

MCF7 [17] = experiment: Photocytotoxicity against human MCF7 cells assessed as growth inhibition at 3.75 J/cm'2 irradiation for 30 mins followed by drug treated for 72 hrs by MTT assay; format: functional; conditions: MCF7, light or radiation study; outline: as §4
MCF7 [18] = experiment: Photocytotoxicity against human MCF7 cells assessed as growth inhibition at 2.5 J/cm'2 irradiation for 30 mins followed by drug treated for 72 hrs by MTT assay; format: functional; conditions: MCF7, light or radiation study; outline: as §4
HL-60 [19] = experiment: Photocytotoxicity against human HL60 cells assessed as growth inhibition at 2.5 J/cm'2 irradiation for 30 mins followed by drug treated for 72 hrs by MTT assay; format: functional; conditions: HL-60, light or radiation study; outline: as §4
A549 [20] = experiment: Photocytotoxicity against human A549 cells assessed as growth inhibition at 2.5 J/cm'2 irradiation for 30 mins followed by drug treated for 72 hrs by MTT assay; format: functional; conditions: A549, light or radiation study; outline: as §4
Jurkat [21] = experiment: Induction of apoptosis in human Jurkat cells assessed as increase in cleaved caspase 3 level at 1 uM measured 24 hrs post 2.5 J/cm'2 irradiation by Western blot analysis; format: functional, cell-based
Outline: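 Jurkat cells irradiated (2.5 J/cm²) with compound at 1 µM. At 24 h, cells washed in cold PBS and lysed on ice for 20 min. 20 µg protein run on 8–16% gradient gels and transferred to nitrocellulose. Probed with rabbit anti-caspase-3 and β-actin (1:1000, 2 h), then peroxidase anti-rabbit IgG; ECL detection.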

A549 [22] = experiment: Cytotoxicity against human A549 cells assessed as growth inhibition after 72 hrs by MTT assay; format: functional; conditions: A549, 72 h; outline: as §2
A549 [23] = experiment: Photocytotoxicity against human A549 cells assessed as inhibition of colony formation at 2.5 J/cm'2 irradiation after 1 to 2 weeks using crystal violet staining by optical microscopy; format: functional, cell-based; outline: as §3
Jurkat [24] = experiment: Induction of apoptosis in human Jurkat cells assessed as reduction in mitochondrial potential at 1 to 2 uM using JC-1 staining measured 24 hrs post 2.5 J/cm'2 irradiation by FACS assay; format: functional, cell-based
Outline: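 At 24 h after 2.5 J/cm² irradiation with compound at 1 or 2 µM, Jurkat cells were pelleted and resuspended in HBSS with 1 µM JC-1. After 10 min at 37 °C, fluorescence read at 530 and 590 nm by flow cytometry. Mean ± SEM, n=3.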

A549 [25] = experiment: Photocytotoxicity against human A549 cells assessed as growth inhibition at 3.75 J/cm'2 irradiation for 30 mins followed by drug treated for 72 hrs by MTT assay; format: functional; conditions: A549, light or radiation study; outline: as §4
Jurkat [26] = experiment: Photocytotoxicity against human Jurkat cells assessed as growth inhibition at 2.5 J/cm'2 irradiation for 30 mins followed by drug treated for 72 hrs by MTT assay; format: functional; conditions: light or radiation study; outline: as §4
Jurkat [27] = experiment: Photocytotoxicity against human Jurkat cells assessed as growth inhibition at 1.25 J/cm'2 irradiation for 30 mins followed by drug treated for 72 hrs by MTT assay; format: functional; conditions: light or radiation study; outline: as §4

## COc1ccc(-n2ncc3c2ccc2cc(S(=O)(=O)c4ccccc4)c(=O)n(C)c23)cc1
MCF7 [1]
  Ratio IC50: 10
LoVo [2]
  GI50: > 20000 nM
Jurkat [3]
  Activity: Active
A549 [4]
  Activity: Dose-dependent effect
Jurkat [5]
  Activity: Active
[6]
  Activity: Active
HL-60 [7]
  GI50: > 20000 nM
HL-60 [8]
  GI50: 610 nM
Jurkat [9]
  GI50: > 20000 nM
[10]
  Activity: Active
Escherichia coli
  Activity: inactive
MCF7 [11]
  GI50: 9600 nM
Jurkat [12]
  Activity: Active
LoVo [13]
  Ratio IC50: 12
LoVo [14]
  GI50: 90 nM
LoVo [15]
  GI50: 190 nM
Jurkat [16]
  Activity: Active
MCF7 [17]
  GI50: 140 nM
MCF7 [18]
  GI50: 290 nM
HL-60 [19]
  GI50: 440 nM
A549 [20]
  GI50: 270 nM
Jurkat [21]
  Activity: Active
A549 [22]
  GI50: > 20000 nM
A549 [23]
  Activity: Dose-dependent effect
Jurkat [24]
  Activity: Active
A549 [25]
  GI50: 80 nM
Jurkat [26]
  GI50: 250 nM
Jurkat [27]
  GI50: 580 nM
